Structures are written as SMILES.

Experiment [1] deals with T1, Aurora kinase A (Homo sapiens) (UniProt O14965).
T1 sequence (whole entry): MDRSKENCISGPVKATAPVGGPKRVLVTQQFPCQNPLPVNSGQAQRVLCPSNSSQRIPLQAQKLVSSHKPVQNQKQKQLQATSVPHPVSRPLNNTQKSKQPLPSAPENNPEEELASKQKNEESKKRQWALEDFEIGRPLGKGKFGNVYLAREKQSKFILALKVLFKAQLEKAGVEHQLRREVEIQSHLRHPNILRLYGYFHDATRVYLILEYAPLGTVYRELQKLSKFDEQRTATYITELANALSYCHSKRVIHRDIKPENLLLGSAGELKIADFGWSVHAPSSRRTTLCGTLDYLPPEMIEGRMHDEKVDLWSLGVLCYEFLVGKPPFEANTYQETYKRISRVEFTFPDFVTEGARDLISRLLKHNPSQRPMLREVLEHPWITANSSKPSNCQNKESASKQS
The experiment is described as follows: Inhibition of AURKA (unknown origin) at 1 uM relative to control; values are per cent of control.

The target in experiment [2] is T2, TGF-beta receptor type-1 (Homo sapiens) (UniProt P36897).
T2 sequence (whole entry): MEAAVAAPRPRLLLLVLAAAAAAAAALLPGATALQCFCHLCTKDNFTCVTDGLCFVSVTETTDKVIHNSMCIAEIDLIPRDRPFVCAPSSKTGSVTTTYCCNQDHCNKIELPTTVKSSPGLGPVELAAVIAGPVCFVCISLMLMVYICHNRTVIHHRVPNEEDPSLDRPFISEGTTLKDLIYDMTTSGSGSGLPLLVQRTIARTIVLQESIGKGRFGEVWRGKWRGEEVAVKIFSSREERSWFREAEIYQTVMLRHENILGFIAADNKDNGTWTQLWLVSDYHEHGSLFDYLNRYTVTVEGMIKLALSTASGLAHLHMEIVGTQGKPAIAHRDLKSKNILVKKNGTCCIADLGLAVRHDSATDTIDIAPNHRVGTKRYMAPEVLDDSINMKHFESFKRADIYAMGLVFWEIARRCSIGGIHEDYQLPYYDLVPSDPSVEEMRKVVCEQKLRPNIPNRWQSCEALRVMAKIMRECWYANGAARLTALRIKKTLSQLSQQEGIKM
The experiment is described as follows: Inhibition of TGFBR1 (unknown origin) at 1 uM relative to control. Conditions: values are per cent of control. Put shortly: (§1)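 KinomeSCAN competitive binding panel of 100 kinases; compounds tested at 1 µM in duplicate; read-out is percent […] control.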

The target in experiment [3] is Casein kinase I isoform gamma-2 (Homo sapiens) (UniProt P78368). Put plainly: Inhibition of CSNK1G2 (unknown origin) at 1 uM relative to control; values are per cent of control.
Sequence of Casein kinase I isoform gamma-2 (Homo sapiens) (P78368 whole entry, looked up, canonical isoform): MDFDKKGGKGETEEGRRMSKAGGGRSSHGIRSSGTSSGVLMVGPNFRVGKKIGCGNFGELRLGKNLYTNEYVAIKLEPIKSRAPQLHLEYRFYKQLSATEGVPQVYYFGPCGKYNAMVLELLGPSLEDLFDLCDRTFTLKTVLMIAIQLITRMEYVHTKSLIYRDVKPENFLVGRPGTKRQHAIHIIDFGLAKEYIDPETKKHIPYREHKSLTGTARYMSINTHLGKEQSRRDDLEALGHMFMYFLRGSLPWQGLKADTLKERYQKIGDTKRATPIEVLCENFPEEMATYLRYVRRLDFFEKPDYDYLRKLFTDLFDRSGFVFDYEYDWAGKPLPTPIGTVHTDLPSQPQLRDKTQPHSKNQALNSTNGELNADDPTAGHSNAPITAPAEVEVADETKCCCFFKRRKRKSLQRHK
Experiment [4] has as its target Serine/threonine-protein kinase 32B (Homo sapiens) (UniProt Q9NY57). Put plainly: Inhibition of YANK2 (unknown origin) at 1 uM relative to control. Conditions: values are per cent of control. In short, it runs like this:
as §1

The target of experiment [5] is cAMP-dependent protein kinase catalytic subunit alpha (Homo sapiens) (UniProt P17612). The experiment is described as follows: Inhibition of PKACalpha (unknown origin) at 1 uM relative to control. The settings on record: values are per cent of control. In short, it runs like this: as §1
The target of experiment [6] is Mitogen-activated protein kinase kinase kinase 9 (Homo sapiens) (UniProt P80192). The experiment is described as follows: Inhibition of MLK1 (unknown origin) at 1 uM relative to control; values are per cent of control.
Sequence of Mitogen-activated protein kinase kinase kinase 9 (Homo sapiens) (P80192 whole entry, looked up): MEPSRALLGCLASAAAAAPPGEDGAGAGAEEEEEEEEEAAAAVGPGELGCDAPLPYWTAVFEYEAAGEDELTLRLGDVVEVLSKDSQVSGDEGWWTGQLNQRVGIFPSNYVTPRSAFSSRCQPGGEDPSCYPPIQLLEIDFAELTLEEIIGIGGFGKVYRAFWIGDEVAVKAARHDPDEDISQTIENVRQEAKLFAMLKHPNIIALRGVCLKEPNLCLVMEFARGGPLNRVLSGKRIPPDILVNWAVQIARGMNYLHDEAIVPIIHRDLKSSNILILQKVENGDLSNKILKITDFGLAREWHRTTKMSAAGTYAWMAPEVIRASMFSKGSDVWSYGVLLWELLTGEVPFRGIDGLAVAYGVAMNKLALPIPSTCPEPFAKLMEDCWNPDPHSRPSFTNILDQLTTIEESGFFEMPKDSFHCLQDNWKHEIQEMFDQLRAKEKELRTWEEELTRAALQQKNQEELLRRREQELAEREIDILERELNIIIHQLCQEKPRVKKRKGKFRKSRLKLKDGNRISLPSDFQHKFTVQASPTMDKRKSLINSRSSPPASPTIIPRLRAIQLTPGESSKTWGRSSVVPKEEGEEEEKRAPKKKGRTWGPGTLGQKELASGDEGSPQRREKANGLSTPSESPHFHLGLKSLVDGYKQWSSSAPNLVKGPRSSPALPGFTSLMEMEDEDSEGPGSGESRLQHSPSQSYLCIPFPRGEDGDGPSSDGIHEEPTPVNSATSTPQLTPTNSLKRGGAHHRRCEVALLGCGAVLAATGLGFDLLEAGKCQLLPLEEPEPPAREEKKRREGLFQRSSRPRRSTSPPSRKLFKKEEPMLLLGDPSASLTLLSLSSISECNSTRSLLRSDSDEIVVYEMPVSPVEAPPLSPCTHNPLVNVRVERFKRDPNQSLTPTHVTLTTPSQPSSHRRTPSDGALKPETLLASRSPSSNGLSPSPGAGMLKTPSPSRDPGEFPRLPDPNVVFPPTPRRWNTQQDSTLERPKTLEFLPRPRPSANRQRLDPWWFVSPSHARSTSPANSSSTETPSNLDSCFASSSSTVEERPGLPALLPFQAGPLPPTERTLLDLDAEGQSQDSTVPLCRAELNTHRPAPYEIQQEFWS
The target in experiment [7] is Proto-oncogene tyrosine-protein kinase Src (Homo sapiens) (UniProt P12931). The experiment is described as follows: Inhibition of SRC (unknown origin) at 1 uM relative to control. Conditions: values are per cent of control. In short, it runs like this: as §1
Sequence of Proto-oncogene tyrosine-protein kinase Src (Homo sapiens) (P12931 2-536 limits assumed): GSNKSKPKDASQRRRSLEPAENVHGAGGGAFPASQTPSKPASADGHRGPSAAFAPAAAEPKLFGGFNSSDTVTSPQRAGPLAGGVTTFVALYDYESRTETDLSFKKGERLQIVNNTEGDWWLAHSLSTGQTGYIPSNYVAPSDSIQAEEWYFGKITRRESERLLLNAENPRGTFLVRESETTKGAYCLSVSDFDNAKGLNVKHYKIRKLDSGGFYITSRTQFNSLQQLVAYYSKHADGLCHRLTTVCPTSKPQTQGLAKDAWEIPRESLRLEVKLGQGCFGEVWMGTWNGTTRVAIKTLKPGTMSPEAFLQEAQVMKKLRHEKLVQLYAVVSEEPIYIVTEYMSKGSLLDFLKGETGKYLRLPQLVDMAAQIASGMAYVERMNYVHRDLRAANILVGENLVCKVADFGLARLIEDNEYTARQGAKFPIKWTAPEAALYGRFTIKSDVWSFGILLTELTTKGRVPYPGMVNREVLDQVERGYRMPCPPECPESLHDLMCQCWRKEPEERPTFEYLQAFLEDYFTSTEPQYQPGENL
Experiment [8] addresses Cyclin-dependent kinase 2 (Homo sapiens) (UniProt P24941). Put plainly: Inhibition of CDK2 (unknown origin) at 1 uM relative to control; values are per cent of control.
Experiment [9] deals with Serine/threonine-protein kinase pim-1 (Homo sapiens, UniProt P11309). Put plainly: Inhibition of PIM1 (unknown origin) at 1 uM relative to control. The settings on record: values are per cent of control. Put shortly:
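The supplementary panel puts Pim1 in the KinomeSCAN competitive binding format; compounds at 1 µM in duplicate; percent […] control.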

Experiment [10] deals with T3, Rhodopsin kinase GRK1 (Homo sapiens) (UniProt Q15835).
T3 sequence (whole entry): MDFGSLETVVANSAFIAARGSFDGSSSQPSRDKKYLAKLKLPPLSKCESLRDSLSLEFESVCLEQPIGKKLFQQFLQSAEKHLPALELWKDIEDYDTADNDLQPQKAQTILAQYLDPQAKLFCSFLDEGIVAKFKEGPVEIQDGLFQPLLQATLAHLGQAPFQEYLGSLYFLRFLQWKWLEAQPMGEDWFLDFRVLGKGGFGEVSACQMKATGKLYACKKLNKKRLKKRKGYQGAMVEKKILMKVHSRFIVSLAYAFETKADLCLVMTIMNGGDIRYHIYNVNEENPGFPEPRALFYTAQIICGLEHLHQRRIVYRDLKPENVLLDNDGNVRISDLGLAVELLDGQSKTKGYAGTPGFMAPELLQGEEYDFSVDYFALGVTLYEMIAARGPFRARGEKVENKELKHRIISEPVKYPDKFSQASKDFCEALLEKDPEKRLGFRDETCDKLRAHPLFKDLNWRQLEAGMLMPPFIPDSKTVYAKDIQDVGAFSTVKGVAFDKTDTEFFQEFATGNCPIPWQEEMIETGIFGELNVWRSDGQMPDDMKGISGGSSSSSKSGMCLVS
The experiment is described as follows: Inhibition of GRK1 (unknown origin) at 1 uM relative to control; values are per cent of control.

In experiment [11] the target is Epithelial discoidin domain-containing receptor 1 (Homo sapiens) (UniProt Q08345). Put plainly: Inhibition of DDR1 (unknown origin) at 1 uM relative to control; values are per cent of control.
Sequence of Epithelial discoidin domain-containing receptor 1 (Homo sapiens) (Q08345 whole entry, the tested form may be a part): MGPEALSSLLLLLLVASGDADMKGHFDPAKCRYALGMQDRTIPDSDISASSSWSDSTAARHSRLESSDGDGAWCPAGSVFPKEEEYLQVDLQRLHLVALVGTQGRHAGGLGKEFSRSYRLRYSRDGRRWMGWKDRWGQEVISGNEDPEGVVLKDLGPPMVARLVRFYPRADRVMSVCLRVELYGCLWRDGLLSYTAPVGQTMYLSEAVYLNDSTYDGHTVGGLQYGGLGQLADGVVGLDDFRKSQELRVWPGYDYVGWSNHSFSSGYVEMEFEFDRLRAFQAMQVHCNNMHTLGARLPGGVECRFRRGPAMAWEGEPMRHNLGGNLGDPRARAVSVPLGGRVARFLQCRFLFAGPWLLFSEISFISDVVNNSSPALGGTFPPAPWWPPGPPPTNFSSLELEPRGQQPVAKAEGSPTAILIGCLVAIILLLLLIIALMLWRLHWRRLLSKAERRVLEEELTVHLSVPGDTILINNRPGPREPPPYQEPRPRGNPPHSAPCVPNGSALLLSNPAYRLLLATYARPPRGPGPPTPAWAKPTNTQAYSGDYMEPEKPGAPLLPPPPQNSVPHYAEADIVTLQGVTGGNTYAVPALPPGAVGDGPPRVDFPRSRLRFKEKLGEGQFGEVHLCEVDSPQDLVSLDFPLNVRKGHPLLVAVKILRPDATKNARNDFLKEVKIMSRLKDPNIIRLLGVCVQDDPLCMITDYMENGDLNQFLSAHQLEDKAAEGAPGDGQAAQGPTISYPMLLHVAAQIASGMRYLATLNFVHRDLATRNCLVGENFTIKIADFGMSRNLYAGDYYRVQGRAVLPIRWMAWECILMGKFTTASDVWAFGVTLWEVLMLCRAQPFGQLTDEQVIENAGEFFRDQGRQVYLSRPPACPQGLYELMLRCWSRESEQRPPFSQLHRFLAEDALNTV
The target in experiment [12] is T4, Serine/threonine-protein kinase Chk1 (Homo sapiens) (UniProt O14757).
T4 sequence (whole entry): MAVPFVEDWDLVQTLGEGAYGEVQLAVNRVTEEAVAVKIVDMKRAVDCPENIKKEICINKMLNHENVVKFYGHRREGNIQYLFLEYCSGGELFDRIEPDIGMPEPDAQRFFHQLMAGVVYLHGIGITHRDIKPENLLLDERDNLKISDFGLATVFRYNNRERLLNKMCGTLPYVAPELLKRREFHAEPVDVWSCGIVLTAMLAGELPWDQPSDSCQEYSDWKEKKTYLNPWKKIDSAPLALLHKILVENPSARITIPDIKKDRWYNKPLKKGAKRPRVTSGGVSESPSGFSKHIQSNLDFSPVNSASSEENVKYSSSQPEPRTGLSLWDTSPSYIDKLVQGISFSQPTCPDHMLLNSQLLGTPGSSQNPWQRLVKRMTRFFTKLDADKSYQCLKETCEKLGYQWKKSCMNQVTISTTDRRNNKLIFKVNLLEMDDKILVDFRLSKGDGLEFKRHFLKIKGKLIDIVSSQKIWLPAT
Put plainly: Inhibition of CHEK1 (unknown origin) at 1 uM relative to control; values are per cent of control.

Sequence of Serine/threonine-protein kinase pim-1 (P11309 whole entry, looked up): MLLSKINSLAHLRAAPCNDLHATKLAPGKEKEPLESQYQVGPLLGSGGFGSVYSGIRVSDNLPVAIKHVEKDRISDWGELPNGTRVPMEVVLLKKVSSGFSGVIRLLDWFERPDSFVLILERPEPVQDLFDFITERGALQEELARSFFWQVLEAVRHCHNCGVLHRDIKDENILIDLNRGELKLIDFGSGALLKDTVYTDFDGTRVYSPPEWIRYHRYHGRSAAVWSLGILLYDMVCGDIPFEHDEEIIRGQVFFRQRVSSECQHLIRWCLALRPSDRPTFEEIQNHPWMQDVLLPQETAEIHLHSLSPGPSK
Sequence of Serine/threonine-protein kinase 32B (Homo sapiens) (Q9NY57 whole entry): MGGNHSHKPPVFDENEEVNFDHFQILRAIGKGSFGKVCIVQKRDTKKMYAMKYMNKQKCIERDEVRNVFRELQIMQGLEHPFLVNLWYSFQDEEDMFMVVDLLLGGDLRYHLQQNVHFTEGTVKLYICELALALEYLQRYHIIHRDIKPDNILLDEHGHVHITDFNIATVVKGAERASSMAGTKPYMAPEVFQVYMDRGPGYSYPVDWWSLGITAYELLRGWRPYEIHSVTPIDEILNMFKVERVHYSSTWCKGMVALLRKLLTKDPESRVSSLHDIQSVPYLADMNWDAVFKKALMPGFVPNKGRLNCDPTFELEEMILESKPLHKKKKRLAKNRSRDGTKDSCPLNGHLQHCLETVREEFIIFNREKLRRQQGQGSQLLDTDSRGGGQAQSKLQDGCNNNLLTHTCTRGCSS

As for `NC(=O)c1sc(-c2ccnc(N)n2)nc1-c1ccc(Cl)cc1Cl`, the residual activity in experiment [1] came out at 77%; in experiment [3] it was 5%; in experiment [6], 99%; in [8], 100%; in experiment [10] it was 75%; in experiment [11], 80%. The residual activity in experiment [12] was 100%. Besides, the residual binding, % of control in experiment [2] was 91%; in experiment [4] it was 100%; in [5], 69%; in [7] it was 100%; in experiment [9], 83%.
In the case of `CCOC(=O)c1sc(-c2ccncc2)nc1O`, the residual activity stood at 100% in [1]; 77% in [3]; 90% in experiment [6]; 100% in [8]; 99% in experiment [10]; 98% in experiment [11]. In addition, the residual activity in experiment [12] turned out to be 100%. The residual binding, % of control came out at 100% in experiment [2]; 82% in experiment [4]; 100% in [5]; 81% in experiment [7]; 75% in experiment [9].
Regarding `COc1ccc(-c2nc(-c3ccnc(N)n3)sc2C(N)=O)c(Cl)c1`, the residual activity in experiment [1] is 55%; in experiment [3], 5.2%; in experiment [6], 94%; in experiment [8], 84%; in [10], 100%; in experiment [11], 84%. For the same compound, the residual activity in experiment [12] amounted to 78%. For the same compound, the residual binding, % of control came to 72% in experiment [2]; 88% in [4]; 70% in experiment [5]; 100% in [7]; 99% in experiment [9].

The values above are taken from ChEMBL document CHEMBL3259739, “Synthesis and structure-activity relationship of trisubstituted thiazoles as Cdc7 kinase inhibitors” (Eur J Med Chem, 2014).
